Screening results from PubChem BioAssay.
In the library only some 9.4% were active in any assay of this set; here they are far more common.
Beta cell apopt = beta cell apoptosis inhibition. INS-1E cytokine-induced death, ATP luminescence, 48 h; percent of positive-control rescue, neutral wells zero. protection from apoptosis, % (test concentration not listed). 300,000 compounds, 0.8% hits. AID 435005;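 active means Every replicate reaches about 75%, or at least half do and their mean reaches it too, limit read from the data; inconclusive means At least half of replicates reach the limit but their mean does not; inactive means Under half of replicates reach the limit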;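 further: 0% = cytokine-treated negative control wells and 100% = positive control rescue; higher means more ATP so stronger rescue from cytokine killing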
T cruzi repl = blocks replication of Trypanosoma cruzi. T. cruzi beta-gal in NIH3T3, luminescence, 90 h. inhibition, % (concentration not given with the values). 300,000 compounds, 1.4% hits. AID 1885;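 active means mean inhibition across valid replicates above about 55%, limit read from the data; inconclusive means mean below that limit but half or more replicates reach it; inactive means mean below it, under half of replicates reach it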;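 further: signal also drops with host cell toxicity which is not excluded here; 0% = plate median of DMSO wells and 100% = zero luminescence signal; higher percent means less beta-gal luminescence so fewer parasites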
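Assay system: NIH/3T3 host cells with β-galactosidase reporter T. cruzi; input: 5,000 host fibroblasts per well; compound: single 50 nL compound addition per well in DMSO; timing: ≥90 h infection period, 3 h prior cell attachment; measured by: GalScreen β-gal luminescence, detergent lysis, 60 min; evaluation: percent inhibition of parasite-derived β-gal signal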
Mdm2 MdmX PPI = disrupts the human Mdm2-MdmX interaction; O15151+Q00987; SaOS-2 split-luciferase Mdm2/MdmX complementation, luminescence; inhibition, % at 8 µM; 330,000 compounds, 3% hits;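 active means inhibition of at least 50% at 8 µM in the primary screen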
Target sequence (O15151 whole entry, looked up): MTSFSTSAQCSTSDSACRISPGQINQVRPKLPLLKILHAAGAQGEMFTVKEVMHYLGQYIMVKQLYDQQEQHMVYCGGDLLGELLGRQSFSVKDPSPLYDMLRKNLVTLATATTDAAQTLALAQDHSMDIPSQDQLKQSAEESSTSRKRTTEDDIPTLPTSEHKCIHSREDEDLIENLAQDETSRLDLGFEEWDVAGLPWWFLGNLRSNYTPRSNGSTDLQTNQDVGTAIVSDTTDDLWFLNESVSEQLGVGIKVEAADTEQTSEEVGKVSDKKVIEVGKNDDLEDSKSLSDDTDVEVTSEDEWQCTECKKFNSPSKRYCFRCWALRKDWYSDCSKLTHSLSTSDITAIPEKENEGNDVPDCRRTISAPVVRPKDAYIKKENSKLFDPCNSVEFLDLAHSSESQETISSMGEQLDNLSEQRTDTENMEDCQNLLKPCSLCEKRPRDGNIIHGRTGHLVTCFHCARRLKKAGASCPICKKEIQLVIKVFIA
Target sequence (Q00987 whole entry, looked up): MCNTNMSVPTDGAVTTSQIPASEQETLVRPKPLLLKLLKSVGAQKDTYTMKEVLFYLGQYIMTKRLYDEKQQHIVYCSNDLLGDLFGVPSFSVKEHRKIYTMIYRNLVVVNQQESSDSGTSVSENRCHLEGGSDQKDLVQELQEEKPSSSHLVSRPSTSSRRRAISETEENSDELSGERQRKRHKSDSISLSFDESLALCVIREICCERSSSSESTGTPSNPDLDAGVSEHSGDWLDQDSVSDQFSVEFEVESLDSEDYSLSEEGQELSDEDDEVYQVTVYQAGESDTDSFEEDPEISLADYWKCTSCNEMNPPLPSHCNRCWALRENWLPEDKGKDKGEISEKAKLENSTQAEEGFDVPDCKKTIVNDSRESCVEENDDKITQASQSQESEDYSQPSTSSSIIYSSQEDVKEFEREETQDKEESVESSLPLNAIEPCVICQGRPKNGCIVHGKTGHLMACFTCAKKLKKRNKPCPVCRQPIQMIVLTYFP
SKKanGAS inh = blocks kanamycin growth of S. pyogenes SKKanGAS strain. BacTiter-Glo, 6 h. inhibition, % at 7.5 µM. 300,000 compounds, 1.3% hits. AID 1662;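 active means mean replicate score, as percent of positive control median, at least 50; inconclusive means mean below 50 but one replicate at or above 50; inactive means mean and every replicate below 50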;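 further: strain carries kanamycin resistance gene driven by streptokinase promoter and grows in 40 µg/ml kanamycin; loss of luminescence reflects streptokinase promoter inhibition or plain growth inhibition; 0% = median of DMSO wells and 100% = positive control at its reference dose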
L major viab = reduces viability of Leishmania major promastigotes; resazurin fluorescence viability; 200,000 compounds, 9% hits; inhibition, % at 10 µM; in the data active means inhibition above about 50%;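 further: promastigotes grown with compound for 44 hours at 28 °C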
CSC inhib = cancer stem cell inhibition | cancer stem cell-like cells viability, luminescence | inhibition, % at 7.5 µM | 300,000 compounds, 1.1% hits; in the data active means inhibition above about 75%; inconclusive means no clear call, values can overlap the other calls; tested in HMLE shEcad cells
Numbers without * were called inactive; ? = inconclusive; / = no result given.

SMILES	Beta cell apopt	T cruzi repl	Mdm2 MdmX PPI	SKKanGAS inh	L major viab	CSC inhib
Cc1ccc(CN2CCN(/N=C/c3cc([N+](=O)[O-])ccc3Cl)CC2)cc1	-4	27	5	-1	8	33
Oc1ccc(N2CCN(c3ncnc4sc(-c5ccccc5)cc34)CC2)cc1	/	58*	/	33	62*	/
CN(C)c1nc(NCc2ccccc2)nc(SCC(=O)Nc2ccc(Cl)c(Cl)c2)n1	1	55*	14	28	18	-7
CNc1nc(N)c(C(=O)C23CC4CC(CC(C4)C2)C3)s1	-2	11	-7	-5	100*	48
O=C(N/N=C/c1ccc([N+](=O)[O-])o1)c1cc2c(ccc3ccccc32)o1	/	/	/	/	99*	/
Cc1ccsc1C1NC(=O)c2c(sc3c2CCN(C)C3)N1 (stereo unspecified)	3	-2	-22	1	88*	2
O=C(Nc1ccccc1)N1CCNCC1	-3	-12	12	-5	/	-8
COc1ccc([C@H]2CC(=O)C=C(c3ccnc4ccc(Cl)cc34)C2)cc1	89*	/	40	/	/	33
NNC(=S)Nc1ccc(C(F)(F)F)cc1Cl	4	3	8	61*	/	38
Cc1ccc(-c2cc(-c3ccccc3C)[nH]n2)c(O)c1	16	/	-53	/	32	?
COc1ccc(NC(=O)c2nc[nH]c2C(=O)N[C@@H](CC(C)C)C(=O)OC(C)(C)C)cc1	69	35	16	76*	/	133*
Cc1[nH]c2ccccc2c1/C=N/Nc1ccc(F)cc1F	-3	/	/	/	26	49
c1ccc(N2CCN(CC3CCCCC3)CC2)cc1	139*	-6	13	7	/	97*
O=c1c2ccccc2c(C=Nc2ccc(O)cc2)c(O)n1Cc1ccccc1	7	44	-71	67*	/	22
Cc1ccc(/C=N/NC(=O)Cn2nnc(N)n2)o1	-4	-3	-3	37	/	6
S=C1SCN(Cc2cccnc2)CN1Cc1ccccc1	-9	1	16	4	72*	/
O=C(C1CCCCC1)N1CCCC(c2nc3c(nnn3Cc3ccccc3)c(=O)[nH]2)C1 (stereo unspecified)	4	-2	7	1	-1	-13
c1cc2c(cc1OCCNC1CCCC1)CCC2	-10	-21	-14	-8	76*	-4
COc1ccccc1N1CCN(C(=O)COc2cc(C)ccc2C)CC1	-6	7	6	0	64*	1
CCCCN(C(=O)CSc1nc2ccccc2n1CC)C1CCS(=O)(=O)C1 (stereo unspecified)	2	/	-24	/	/	/
CCCS(=O)(=O)N1CCC(C(=O)NCCN(C)Cc2ccccc2)CC1	-1	12	4	0	61*	/
COc1ccc(NC(=O)c2cc(-c3ccccc3)oc2C)cc1	3	-13	8	0	56*	-7
COc1nc(SC)nc(Cl)c1Cc1ccc(OC(C)C)cc1	3	-4	-14	1	66*	-2
CC(=O)c1ccc(-c2ccc(C(=O)NC3CC(C)(C)NC(C)(C)C3)o2)cc1	-3	-12	11	0	/	-2
Nc1c(C(=O)Nc2ccccc2Cl)nnn1-c1ccc2c(c1)OCCO2	11	27	-84	1	/	-8
SMILES	Beta cell apopt	T cruzi repl	Mdm2 MdmX PPI	SKKanGAS inh	L major viab	CSC inhib
OC(COCCC12CC3CC(CC(C3)C1)C2)CN1CCCC1 (stereo unspecified)	1	40	21	0	91*	40
Cc1cc(Cl)n2c(nc3ccccc32)c1C#N	/	71*	/	4	100*	/
O=C(CN1CCCN(S(=O)(=O)c2ccc(Br)cc2)CC1)Nc1ccc2c(c1)OCO2	/	-7	-20	1	86*	/
Cc1ccc(/C(N)=N/OC(=O)N2c3ccccc3Sc3ccccc32)cc1	1	48	37	7	100*	0
CN1CCc2c(sc3c2C(=O)NC(c2cccs2)N3)C1 (stereo unspecified)	-3	-8	14	6	5	-11
COc1cc(C(=O)Oc2ccc(/C=N/NC(=O)c3ccncc3)cc2)cc(OC)c1OC	-2	-9	19	1	/	-22
Cc1ccc(CN2CCN(/N=C/c3ccc(Cl)c([N+](=O)[O-])c3)CC2)cc1	/	62*	4	2	95*	-9
CS(=O)(=O)c1[nH]nc(-c2ccccc2Cl)c1C#N	4	/	6	-15	/	2
Cc1cc(C)c(S(=O)(=O)N2CCN(C(=O)c3cccs3)CC2)c(C)c1	-3	23	6	-1	62*	-6
CCN1CCN(Cc2ccc(OCc3ccccc3)c(OC)c2)CC1	4	50	-9	-12	65*	39
Cc1ccccc1C(=O)N(Cc1cccs1)C1CCS(=O)(=O)C1 (stereo unspecified)	-4	0	-13	1	/	-17
CSc1nnc2c(n1)OC=Nc1ccc(Br)cc1-2	-7	-5	2	0	/	-8
COC(=O)c1cc(-c2ccc(Cl)cc2Cl)n[nH]1	2	-9	-24	2	-4	-26
Cc1cc([N+](=O)[O-])c(C)cc1-c1ccc(/C=N/NC(=O)c2cccnc2)o1	6	-11	1	-3	100*	11
O=C(N=Nc1c(O)[nH]c2ccc([N+](=O)[O-])cc12)c1cc(-c2ccccc2Cl)nc2ccccc12	29	-26	5	/	33	9
CCOC(=O)N/N=C\C=C\c1ccco1	-7	5	-26	-4	-5	-5
COc1cccc(N2C(=O)CC(NNC(=O)c3cccs3)C2=O)c1 (stereo unspecified)	-2	0	-13	2	63*	6
O=C(O)CCCNC(=O)c1ccc(NC(=O)Cc2ccc(Cl)cc2)cc1	/	-1	-33	-1	-5	-10
CC(Oc1ccc(Cl)cc1)C(=O)NCC1CCCO1 (stereo unspecified)	5	5	28	0	/	-5
COc1ccc(/C=C2\SC(=S)N(CCC(=O)N3CCOCC3)C2=O)cc1	-10	-2	49	0	/	14
O=C(c1ccc2n[nH]nc2c1)N1CCN(c2ccc(C(F)(F)F)cn2)CC1	-1	/	0	/	/	/
COC(=O)c1cc(S(=O)(=O)N2CCOCC2)c(Cl)cc1N1CCOCC1	-3	-12	26	2	-8	-9
CC1CCCN(c2ccc(C(=O)Nc3ccc4c(c3)OCO4)cc2[N+](=O)[O-])C1 (stereo unspecified)	6	25	34	24	97*	102*
